Assay results from paper PMC8355823 (Toxicology Reports, 2021).
Read-outs that look alike come from different tables or passages of the source.

Experiments:
ES-D3 embryoid bodies [1] = assay: Total protein measurements of EBs; type: cell-based, murine; conditions: Mus musculus, 168 h, read-out: Protein level (EC50); day 7
How it was run: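 Differentiation run without LIF. Hanging drops kept 3 days, then exposure to test compound during EB culture. On differentiation day 7, 24 EBs per condition were pooled, dissociated at 37 °C for 3 min, washed in PBS and permeabilised in 1% Triton X-100 for 5 min. Protein measured by Micro BCA in triplicate. EC50 taken from an exponential concentration-response fit with 90% BMCL-BMCU.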

ES-D3 cells = assay: Cell viability assay; type: cell-based, murine; conditions: Mus musculus, 120 h, read-out: Viability (IC50)
How it was run: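 ES-D3 cells plated at 500/well in LIF-containing medium and settled 2 h at 37 °C, 5% CO2. Exposed in six replicates to test compound, 0.25% DMSO vehicle, or penicillin G and 5-fluorouracil controls. Medium renewed at the same final concentrations after 3 days, then 2 more days. CellTiter-Blue added for 2 h; fluorescence read at 544/590 nm and expressed as % of DMSO. n = 3 experiments. IC50 taken from an exponential concentration-response fit with 90% BMCL-BMCU.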

rats = conditions: cited from earlier work
ES-D3 embryoid bodies [2] = assay: Embryoid body; type: cell-based, murine; conditions: Mus musculus, read-out: EB area (EC50); day 7
How it was run: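 Differentiation run without LIF. Hanging drops kept 3 days, then EBs moved to exposure medium for 2 days, then placed singly in 24-well plates with exposure medium. On differentiation day 7, each EB was imaged by bright field at 4x and its border traced to give area. Mean area of 24 EBs per condition was used. EC50 taken from an exponential concentration-response fit with 90% BMCL-BMCU.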

zebrafish = conditions: cited from earlier work
rabbits = conditions: cited from earlier work
ES-D3 embryoid bodies [3] = assay: Gene expression analysis; type: cell-based, murine; conditions: after 24 h exposure, day 4
How it was run: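 EBs differentiated to day 4 with 24 h exposure to test compound or 0.25% DMSO. 7–8 EB samples from two independent experiments. RNA isolated with a DNase step; quality accepted at 260/280 of 1.9–2.2 and RIN >8.2. TaqMan real-time PCR: 95 °C for 20 s, then 40 cycles of 95 °C 3 s and 60 °C 30 s. Values by ΔΔCt against mean Hprt1/Gusb/Polr2a. One-way ANOVA with Sidak test (p < 0.05) versus control.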

Structure (SMILES)	EC50 (ES-D3 embryoid bodies [1]) [µM]	IC50 (ES-D3 cells) [µM]	Degenerated neurons in the cerebellum of the offspring (rats; exposure of pregnant rats)	Numbers of Purkinje cells in the offspring (rats; exposure of pregnant rats)	Psychobiological development (rats; neonatal rats, dams exposed to 1 mg/kg per os)	Acetylcholine esterase (AChE) (rats; neonatal rats)	Muscarinic receptors (rats; neonatal rats)	Malformations (rats; rats, maternally toxic doses of 25 mg/kg per day)	EC50 (ES-D3 embryoid bodies [2]) [µM]	Cardiac-related developmental defects (zebrafish; zebrafish)	Fetotoxicity and teratogenicity (rabbits)	Fetotoxicity and teratogenicity (rats; rats)	Cardiac-related developmental defects (zebrafish; zebrafish model)	Cardiac effects (zebrafish; zebrafish)	Myh6 gene expression (late cardiomyocyte differentiation marker) (ES-D3 embryoid bodies [3])
CCOP(=S)(OCC)Oc1nc(Cl)c(Cl)cc1Cl [Chlorpyrifos]	92	85.7	increased degenerated neurons	reduced numbers of Purkinje cells	delay in psychobiological development	reductions	dose-dependent decrease	multiple malformations	139	pericardial oedema	–	–	–	–	–
CCOC(=O)CC(SP(=S)(OC)OC)C(=O)OCC (stereo not shown) [Malathion, malathion]	80.2	49.4	–	–	–	–	–	–	72	bradycardia and a reduced heart rate	neither fetotoxic nor teratogenic	–	–	–	–
O=P(Oc1ccccc1)(Oc1ccccc1)Oc1ccccc1 [Triphenyl phosphate, triphenyl phosphate]	108	61.4	–	–	–	–	–	–	120	–	–	neither fetotoxic nor teratogenic	impaired cardiac looping and function	impairments in cardiac looping and function defects	not expressed yet
